Reference: ChEMBL document CHEMBL1135825, “Antitumor AHMA linked to DNA minor groove binding agents: synthesis and biological evaluation” (J Med Chem, 2002)
pIC50: −log10 of the molar value.

What was measured:
[1] = Cytotoxicity against human Glioblastoma multiformi DBTRG; type: functional
In short: (§1)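 XTT-tetrazolium growth assay, cells exposed 72 h to six to seven concentrations per compound. Phenazine methosulfate-XTT added for 6 h at 37 °C, then absorbance read at 450 and 630 nm. IC50 derived from median-effect plot of dose-effect data.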

[2] = system: HONE1 cell line; assay: Cytotoxicity against human nasopharyngeal carcinoma HONE-1; type: functional, cell-based; in short: as §1
[3] = system: TSGH; assay: In vitro cytotoxicity against human TSGH; type: functional, cell-based; in short: as §1
[4] = system: Nucleic Acid; assay: Percentage of protein-linked DNA breaks.; type: functional; design: concentration or dose not given beside the values
In short: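 Log-phase cells labeled 24 h with [14C]-thymidine, trypsinized, resuspended at 5 × 10⁵ cells/mL and shaken 1 h at 37 °C in suspension. Drug at 10 μM added for 0.5 h. Protein-linked DNA breaks quantified by potassium-SDS coprecipitation and reported as percentage.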

[5] = system: HepG2; assay: Cytotoxicity against human hepatoma Hepa-G2; type: functional, cell-based; in short: as §1
[6] = Cytotoxicity against human nasopharyngeal carcinoma BM-1; type: functional; in short: as §1
[7] = system: HT-29; assay: Cytotoxicity against human colon HT-29 cell line; type: functional, cell-based; in short: as §1
[8] = system: CCRF-CEM; assay: (§2) Cytotoxicity against human T-cell acute lymphocytic leukemia CCRF-CEM; type: functional, cell-based; in short: as §1
[9] = system: Nucleic Acid; assay: Percentage of protein-linked DNA breaks; Not determined; type: functional
[10] = system: CCRF-CEM; assay: as §2; type: cell-based; in short: as §1
[11] = system: MX1; assay: Cytotoxicity against human Breast carcinoma MX-1; type: functional, cell-based; in short: as §1

SMILES	pIC50 [1]	pIC50 [2]	pIC50 [3]	Activity [4]	pIC50 [5]	pIC50 [6]	pIC50 [7]	pIC50 [8]	Activity [9]	pIC50 [10]	pIC50 [11]
CN(C)CCNC(=O)c1cc(NC(=O)c2cc(NC(=O)CCC(=O)Nc3cc(CO)cc(Nc4c5ccccc5nc5ccccc45)c3)cn2C)cn1C	4.70	5.62	5.32	3.3%	5.15	5.07	5.36	–	–	–	–
CCOC(=O)Nc1cc(CO)cc(Nc2c3ccccc3nc3ccccc23)c1	5.30	7.15	6.47	15%	6.34	6.42	6.32	7.24	–	–	–
Nc1cc(CO)cc(Nc2c3ccccc3nc3ccccc23)c1	5.46	6.51	6.35	–	5.85	6.07	6.06	6.44	10.5%	–	–
CN(C)CCNC(=O)c1cc(NC(=O)CCC(=O)Nc2cc(CO)cc(Nc3c4ccccc4nc4ccccc34)c2)cn1C	5.09	6.07	5.34	3.3%	5.38	5.15	5.77	–	–	–	–
CN(C)CCNC(=O)c1cc(NC(=O)c2cc(NC(=O)CCCC(=O)Nc3cc(CO)cc(Nc4c5ccccc5nc5ccccc45)c3)cn2C)cn1C	< 4.00	4.19	4.44	0%	4.17	4.11	< 4.00	–	–	–	–
CN1CCN(c2ccc3nc(-c4ccc5nc(-c6ccc(OCCCC(=O)Nc7cc(CO)cc(Nc8c9ccccc9nc9ccccc89)c7)cc6)[nH]c5c4)[nH]c3c2)CC1	< 4.00	< 4.00	< 4.00	–	< 4.00	< 4.00	< 4.00	–	–	< 4.00	< 4.00
CCOC(=O)Nc1cc(COC(=O)CCC(=O)Nc2cc(C(=O)NCCN(C)C)n(C)c2)cc(Nc2c3ccccc3nc3ccccc23)c1	6.10	7.22	7.10	16.5%	7.05	7.10	6.64	5.16	–	–	7.41
CCOC(=O)Nc1cc(COC(=O)CCCC(=O)Nc2cc(C(=O)Nc3cc(C(=O)NCCN(C)C)n(C)c3)n(C)c2)cc(Nc2c3ccccc3nc3ccccc23)c1	5.12	6.89	5.92	4.2%	6.20	6.31	6.19	5.69	–	–	6.81
CN(C)CCNC(=O)c1cc(NC(=O)CCCC(=O)Nc2cc(CO)cc(Nc3c4ccccc4nc4ccccc34)c2)cn1C	4.13	4.41	4.33	0%	4.00	4.13	< 4.00	–	–	–	–
CCOC(=O)Nc1cc(COC(=O)CCCC(=O)Nc2cc(C(=O)NCCN(C)C)n(C)c2)cc(Nc2c3ccccc3nc3ccccc23)c1	6.40	6.10	5.92	4.6%	7.10	7.10	6.12	4.75	–	–	7.07
